# KCNK3 inh = human KCNK3 channel inhibition, primary screen; O14649; CHO-KCNK3 thallium flux, FluxOR fluorescence; stronger effect = lower value; B-score at 10 µM; hit rate 0.84% among 340,000; AID 602410;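 active means B-score under library mean minus 4 SD, starting fluorescence ratio at most library mean plus 5 SD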;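 further: more negative B-score means stronger inhibition of thallium flux through KCNK3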
# Target sequence (O14649 whole entry, looked up): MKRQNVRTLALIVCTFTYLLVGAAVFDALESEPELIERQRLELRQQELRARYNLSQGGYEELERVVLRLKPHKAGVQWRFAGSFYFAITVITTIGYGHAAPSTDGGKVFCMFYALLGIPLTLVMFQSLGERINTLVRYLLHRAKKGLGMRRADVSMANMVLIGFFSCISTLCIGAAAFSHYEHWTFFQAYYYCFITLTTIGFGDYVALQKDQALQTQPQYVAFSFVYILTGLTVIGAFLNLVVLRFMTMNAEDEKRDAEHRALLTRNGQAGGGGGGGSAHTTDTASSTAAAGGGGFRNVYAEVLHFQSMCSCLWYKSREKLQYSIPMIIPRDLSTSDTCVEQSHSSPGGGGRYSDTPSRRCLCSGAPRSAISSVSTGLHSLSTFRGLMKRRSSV
# KCNQ1 inh = inhibitors of human KCNQ1 potassium channel | P51787 | CHO-K1 KCNQ1, FluxOR thallium flux fluorescence; stronger effect = higher value | B-score at 10 µM | hit rate 1.3% among 310,000 | AID 2642;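 active means compounds whose thallium flux B-score, printed positive for inhibition, exceeds three library SD while starting fluorescence stays within three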;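 further: channel opened by potassium depolarization with thallium stimulus after 20 min compound exposure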
# KCNQ1 act = potentiates or activates the human KCNQ1 potassium channel | P51787 | CHO-K1 KCNQ1, thallium flux FluxOR fluorescence; stronger effect = higher value | B-score at 10 µM | hit rate 0.35% among 310,000 | AID 2648;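 active means fluorescence ratio B-score, a plate-corrected score, at least three library SD, with initial intensity B-score within 5 SD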
#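 assay system = KCNQ1-transfected CHO-K1 cells | medium = assay buffer with matched DMSO | probe or stimulus = depolarizing K+/Tl+ stimulus, K2SO4 and Tl2SO4 each 12.5 mM in 5x stock | dosing = single dose | incubation = dye 90 min, compound 20 min, room temperature | detection = kinetic FluxOR fluorescence, 10 s baseline plus 110 s post-stimulus | evaluation = ratio B score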
# KCNK9 block = inhibitors of human KCNK9 two-pore domain potassium channel. Q9NPC2. HEK293 KCNK9, FluxOR thallium flux fluorescence; stronger effect = lower value. B-score at 10 µM. hit rate 1.2% among 310,000. AID 488922;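 active means ratio B-score over 3 SD below the library mean, with starting fluorescence within 5 SD of its mean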;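 further: negative B-score means less thallium flux so channel inhibition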
# hERG protect = hERG (human) protection from proarrhythmic block | Q12809 | CHO-hERG, FluxOR thallium flux, dofetilide IC70 present | activation (rescue from dofetilide block), less the hit threshold, % at 10 µM | hit rate 0.51% among 310,000 | AID 1511;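 active means activation above the mean of controls blocked by dofetilide plus 5 SD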;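 further: thallium influx through hERG after potassium depolarization seen as dye fluorescence rise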
# Hits are given with their value; 0 = inactive; - = not tested or not shown. In the library only some 3.1% were active in any assay of this set; here they are far more common.
SMILES,KCNK3 inh,KCNQ1 inh,KCNQ1 act,KCNK9 block,hERG protect
C=CCN(c1nc(C)cc(OC)n1)S(=O)(=O)c1ccc(C)cc1,0,0,0,0,0
CCOc1ccc(C2c3[nH]c4ccccc4c3CCN2CCCn2cccn2)cc1 (stereo unspecified),0,6,0,0,0
N#CC1=C(N)Oc2ccc3ccccc3c2C1c1cccnc1 (stereo unspecified),0,0,0,0,4.9
O=C(NC(=S)N1CCN(C/C=C/c2ccccc2)CC1)c1ccc(F)cc1,0,0,8,0,0
CCOC(=O)[C@@H]1[C@H]2COc3ccccc3[C@@H]2N2C(=O)N(c3ccccc3)C(=O)[C@@]12C,0,0,0,0,0
Oc1ccc(-c2csc(-c3ccccc3)n2)cc1O,0,0,0,0,0
CCC1(c2ccccc2)NC(=S)N(c2ccc(C)c(C)c2)N1 (stereo unspecified),0,0,91,0,47
COCCOC(=O)/C(=C/c1ccc(OC(=O)c2ccccc2)cc1)C(C)=O,0,0,13,0,0
CN(Cc1ccccc1F)Cc1cc(=O)oc2cc(O)c(Cl)cc12,0,0,0,0,0
COc1cc(/C=C/c2noc(-c3ccccc3O)n2)cc(OC)c1OC,0,0,0,0,0
O=S(=O)(Nc1ccc(Br)cc1)c1cccc(NS(=O)(=O)c2cccs2)c1,0,-,-,-,-
Cc1cc(OCC(=O)NNC(=S)NC(=O)c2cccs2)ccc1Cl,0,0,15,0,0
COc1ccc(N(CC(=O)NC2CC3CCC2C3)S(=O)(=O)c2ccc(C)cc2)cc1OC (stereo unspecified),0,0,0,0,0
CN=C(Nc1cc(Cl)ccc1Cl)SC1CC(=O)N(c2ccc(C(=O)OC)cc2)C1=O (stereo unspecified),0,0,0,-8,0
Cc1ccc(C)c(-n2c(-c3ccc(Br)cc3)csc2=NC(=O)c2ccccc2F)c1,0,0,0,-7.7,0
CC(C)CCOP(=O)(c1ccccc1)c1ccccc1,0,0,0,-6.75,0
CC(C)c1ccc(NC(=O)C2CC(=O)Nc3nc4ccccc4n32)cc1 (stereo unspecified),0,0,0,0,0
CCOC(=O)c1sc(NC(=O)c2ccc(OC(C)=O)cc2)nc1C,0,0,13,0,0
COc1ccc(C(=O)NNC(=O)C(=O)Nc2ccc(C)c(Cl)c2)cc1,0,0,58,0,97
CC(C)(C)C1=CC(=O)C(=O)C(C(C)(C)C)=C1,0,6,0,-7.4,0
COc1ccc(-c2csc(NC(=O)COc3ccc(N(C)S(=O)(=O)c4ccc(C)cc4)cc3)n2)cc1,0,0,0,-8,0
CCN(CC(=O)NC(=O)Nc1ccccc1F)Cc1ccccc1,0,0,0,0,0
Cc1ccc(NC(=S)NCCSc2ccc(Cl)cc2)cc1,0,0,0,0,0
COc1ccccc1CN1CCNC(=O)C1CC(=O)N(C)Cc1ccon1 (stereo unspecified),0,0,0,0,0
CCn1c2ccccc2c2cc(NC(=O)c3cccc(OC)c3OC)ccc21,0,0,0,0,0
SMILES,KCNK3 inh,KCNQ1 inh,KCNQ1 act,KCNK9 block,hERG protect
CCCCCCCCCn1c2c(c(=N)c3c1CCC3)CCCC2,-12,10,0,0,0
Cc1cccc(N2CCN(C(=O)CNC(=O)c3cccc([N+](=O)[O-])c3)CC2)c1C,0,0,0,0,12
CCOC(=O)c1c(NC(=O)C2CC(Cl)=CCC2C(=O)O)sc2c1CCCCC2 (stereo unspecified),0,0,0,0,0
O=C(O)c1ccc(N=C2c3ccccc3-c3ccccc32)cc1,0,-,-,-,-
NC(=O)SCC(=O)Nc1ccc(Cl)c(Cl)c1,0,-,-,-,-
Cc1cccc(N/C(N)=N/c2nc(C)cc(=O)[nH]2)c1,0,0,0,0,5.7
COc1cccc(C(=O)NNC(=O)C(=O)Nc2ccc(OC)cc2OC)c1,0,0,19,0,12.4
CCOC(=O)CSC1=NC(=O)/C(=C\c2ccc(Cl)cc2)S1,0,6,0,0,0
Cc1ccc(C2NC(=O)c3ccccc3N2)c(C)c1 (stereo unspecified),0,-,-,-,-
CCC(=O)NC(Nc1sc2c(c1C(=O)OC)CCC2)C(Cl)(Cl)Cl (stereo unspecified),0,0,0,0,0
FC(F)(F)c1cccc(NC(=S)Nc2ccc(Cl)cc2Cl)c1,0,0,0,0,0
Cc1cc(C)n2nc(SC(C)C(=O)Nc3ccccc3F)nc2n1 (stereo unspecified),0,-,-,-,-
CCCCC(CC)C(=O)Nc1ccc(Nc2ccccc2)cc1 (stereo unspecified),0,0,0,-6.72,0
